The results in this text go back to ChEMBL document CHEMBL1123129, “Hypolipidemic activity of indan-1,3-dione derivatives in rodents” (J Med Chem, 1985).

Values joined by “and” are separate entries in the source; they are usually repeats but may differ in a detail not shown here. Identical values can stand only once.

For data set [1], the system named is Mus musculus. The data set is described as follows: Compound was evaluated for the hypolipidemic activity in CF1 male mice at a dose of 60 mg/kg orally for Serum cholesterol at 16th day. The class given is functional. The note with it: route oral. The essentials: (§1)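 CF1 male mice received the agent orally in 1% CMC at 10–60 mg/kg per day. Tail-vein blood was taken on days 9 and 16. Serum cholesterol was measured by modified Liebermann–Burchard on duplicate 25-µL samples, and serum triglyceride on day 16 in duplicate 50-µL samples. Values are % of vehicle control, mean ± SD, N = 6; Student's t test.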

The subject of data set [2] is Rattus norvegicus. The data set can be described thus: Compound was evaluated for the hypolipidemic activity at 20 mg/kg per day orally for 14 days on cholesterol content in rat liver. The note with it: route oral. The class given is functional. Put shortly: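 Male Sprague–Dawley rats were dosed orally for 14 days. Liver, small intestine and a 24-h fecal collection were lipid-extracted. Extracts were assayed for cholesterol (modified Liebermann–Burchard), triglyceride (enzymatic kit), neutral lipids, phospholipids and protein. Values are % of 1% CMC vehicle control, mean ± SD, N = 6.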

Data set [3] deals with Mus musculus. The data set can be described thus: Compound was evaluated for the hypolipidemic activity in CF1 male mice at a dose of 40 mg/kg orally for Serum cholesterol at 16th day. The class given is functional. The note with it: route oral. The essentials:
as §1

Data set [4] concerns Rattus norvegicus. The data set is described as follows: Compound was evaluated for the hypolipidemic activity at 20 mg/kg per day orally for 14 days on protein content in rat VLDL. Type of data set: functional. The note with it: route oral. Put shortly: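 Male Sprague–Dawley rats (~300 g) were dosed orally each day. Blood was drawn from the abdominal vein. Lipoprotein fractions (chylomicron, VLDL, LDL, HDL) were separated by the Hatch–Lees and Havel methods. Each fraction was assayed for cholesterol, triglyceride (enzymatic kit), neutral lipids, phospholipids and Lowry protein. Values are % of 1% CMC vehicle control, N = 6.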

Data set [5] has as its target T1, 3-hydroxy-3-methylglutaryl-coenzyme A reductase (Mus musculus) (UniProt Q01237).
T1 sequence (whole entry): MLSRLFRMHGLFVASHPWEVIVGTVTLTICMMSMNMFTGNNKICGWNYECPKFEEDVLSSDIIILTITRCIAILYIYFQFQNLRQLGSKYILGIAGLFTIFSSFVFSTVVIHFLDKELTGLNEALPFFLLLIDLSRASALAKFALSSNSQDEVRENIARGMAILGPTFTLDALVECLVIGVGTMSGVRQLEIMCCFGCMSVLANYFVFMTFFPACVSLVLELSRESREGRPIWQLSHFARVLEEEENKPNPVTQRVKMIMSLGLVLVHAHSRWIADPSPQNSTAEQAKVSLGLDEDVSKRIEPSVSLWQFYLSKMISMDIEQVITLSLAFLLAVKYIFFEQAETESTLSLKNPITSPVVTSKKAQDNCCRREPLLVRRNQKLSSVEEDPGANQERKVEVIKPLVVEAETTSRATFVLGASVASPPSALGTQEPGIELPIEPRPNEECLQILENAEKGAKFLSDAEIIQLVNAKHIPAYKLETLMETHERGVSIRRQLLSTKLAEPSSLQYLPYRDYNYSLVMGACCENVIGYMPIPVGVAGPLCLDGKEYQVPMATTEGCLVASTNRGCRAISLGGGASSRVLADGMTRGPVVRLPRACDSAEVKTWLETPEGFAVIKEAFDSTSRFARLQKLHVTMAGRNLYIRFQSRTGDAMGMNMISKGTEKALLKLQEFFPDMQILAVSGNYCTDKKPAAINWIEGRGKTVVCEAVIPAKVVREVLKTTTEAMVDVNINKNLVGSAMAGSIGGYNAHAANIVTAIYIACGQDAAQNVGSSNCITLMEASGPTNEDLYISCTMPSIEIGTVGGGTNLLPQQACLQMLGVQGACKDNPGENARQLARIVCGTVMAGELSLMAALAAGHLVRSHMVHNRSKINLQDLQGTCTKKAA
The data set can be described thus: In Vivo effect for the hypolipidemic activity on HMG-CoA reductase in CF1 mice after 16 days of oral administration at a dose of 20 mg/kg. More on the design: dose 20 mg/kg. Type of data set: organism-based. Put shortly: (§2)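 CF1 male mice are dosed orally at 10–60 mg/kg per day for 16 days, with 1% CMC as the control vehicle. Liver is homogenized at 10% in 0.25 M sucrose + 0.001 M EDTA, pH 7.2. Enzymes are assayed by literature methods, with Lowry protein. Activity is given as % of control (X ± SD, N = 6), with p from Student's t test.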

Data set [6] concerns the target T2, Cholesterol 7-alpha-hydroxylase (Cytochrome P450 7A1) (Mus musculus, UniProt Q64505). The data set is described as follows: In vitro percent Cholesterol 7-alpha-hydroxylase activity in mouse CF1 liver microsomes at 100 uM. Details: species or system Microsome. The note with it: read-out: Control. The essentials: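 Mouse liver enzymes assayed in vitro on 10% homogenates of CF1 male mouse liver, with test drug added at 50–200 μM. Each enzyme follows a published procedure. Protein is measured by Lowry. Activity is given as % of untreated control (X ± SD, N = 6).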

The target in data set [7] is T2, Cholesterol 7-alpha-hydroxylase (Cytochrome P450 7A1). The data set can be described thus: In vivo effect on Cholesterol 7-alpha-hydroxylase activity in CF1 mice after 16 days at 40 mg/kg oral dose. Type of data set: functional, organism-based. Details: dose 40 mg/kg, route oral. As to conditions: read-out: Control. The essentials: as §2

T2 sequence (Q64505 whole entry): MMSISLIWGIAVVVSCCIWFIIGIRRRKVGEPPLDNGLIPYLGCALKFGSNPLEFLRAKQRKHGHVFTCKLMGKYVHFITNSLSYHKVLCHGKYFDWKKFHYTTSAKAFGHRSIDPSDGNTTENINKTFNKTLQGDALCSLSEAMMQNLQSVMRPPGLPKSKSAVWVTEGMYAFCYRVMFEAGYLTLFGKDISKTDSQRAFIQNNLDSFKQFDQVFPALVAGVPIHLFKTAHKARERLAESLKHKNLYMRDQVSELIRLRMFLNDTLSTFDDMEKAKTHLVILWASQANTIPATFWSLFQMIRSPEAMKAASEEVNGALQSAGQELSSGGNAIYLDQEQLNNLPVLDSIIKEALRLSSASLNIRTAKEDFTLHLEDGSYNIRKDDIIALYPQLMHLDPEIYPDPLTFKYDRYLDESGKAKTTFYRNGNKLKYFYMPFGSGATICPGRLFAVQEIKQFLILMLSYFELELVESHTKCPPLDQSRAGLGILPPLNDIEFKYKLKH

For `COc1ccc(C2C(=O)c3ccccc3C2=O)cc1` [ANISINDIONE], the Control was 62% in data set [1]; 69% and 84% in data set [2]; 48% in data set [3]; 106% in data set [4]; 114% in data set [5]. Further, the activity at 100 µM in data set [6] was 144%. The activity at 384 h in data set [7] was 55%.
